Shown are actives, neighbours in structure and some others; about 2% of the full set was active somewhere.
C8 TRAIL sens – viability loss with TRAIL in NB7+C8 cells, primary screen, TRAIL sensitizer project, cell-based, ATPlite luminescence; hit rate 1% among 360,000; inhibition (viability loss, TRAIL sensitization), % at 10 µM;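 active means compounds causing at least 50% loss of cell viability in the single-dose screen, relative to plate controls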
FLuc inh counter – firefly luciferase enzyme inhibitors, primary screen, artefact control for luciferase-based inhibitor screens, biochemical, luminescence, ATPLite. 10 min. hit rate 1.5% among 200,000. AID 1006, 2008. Luciferin 4-monooxygenase (Photinus pyralis), P08659. inhibition, % at 10 µM;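 active means inhibition above about 50% when tested at 10 µM, limit read from the data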
Target sequence (P08659 whole entry, looked up): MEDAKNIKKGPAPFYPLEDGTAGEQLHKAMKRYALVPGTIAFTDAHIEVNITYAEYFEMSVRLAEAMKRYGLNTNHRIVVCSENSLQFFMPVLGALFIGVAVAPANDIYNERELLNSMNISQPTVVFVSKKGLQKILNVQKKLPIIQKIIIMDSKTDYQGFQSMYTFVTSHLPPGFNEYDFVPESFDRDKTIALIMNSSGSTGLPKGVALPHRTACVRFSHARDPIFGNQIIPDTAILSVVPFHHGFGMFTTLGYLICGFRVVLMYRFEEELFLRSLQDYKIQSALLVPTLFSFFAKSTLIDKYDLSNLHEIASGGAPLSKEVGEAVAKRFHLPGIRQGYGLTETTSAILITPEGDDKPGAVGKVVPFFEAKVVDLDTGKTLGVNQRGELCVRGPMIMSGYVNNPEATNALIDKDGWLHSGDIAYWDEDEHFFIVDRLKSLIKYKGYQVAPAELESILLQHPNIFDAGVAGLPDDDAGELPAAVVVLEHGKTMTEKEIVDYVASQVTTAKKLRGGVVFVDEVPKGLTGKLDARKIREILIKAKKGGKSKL
FLuc stim CS – FLuc activators, initial screening, artefact control for FLuc-dependent activation tests, biochemical, ATPlite luminescence. ATPlite luciferase biochemical, 10 min; 0 = ATP-free wells, 1 = DMSO control. 200,000 tested, under 10 active. activation factor at 10 µM. AID 1027, 2008;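 active means luciferase activation factor, scaled between plate controls, of at least 2 with compound at 10 µM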
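Assay system – cell-free luciferase reagent · Medium – PBS-based ATP solution · Dosing – test compounds dosed from 2 mM stocks in 100% DMSO · Timing – 10 min, room temperature · Technique – light output (luminescence) · Measure – luminescence gain marking luciferase activators · Controls – No-ATP low control, compound-free enzyme-plus-ATP high control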
PPC-1+TRAIL kill – compounds killing PPC-1 cancer cells with TRAIL present, primary screen, TRAIL potentiator project, ATPLite luminescence, uHTS; PPC-1 cells + TRAIL, ATPLite viability luminescence; cell killing (% activity), % at 4 µM or 5 µM; hit rate 0.41% among 220,000; AID 1443, 2008;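 active means cell killing above 50% in the first pass at 4 µM, then a duplicate retest at 5 µM averaging 50% or more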;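 further: plate controls were cells with TRAIL plus DMSO for no effect and medium-only wells lacking cells for full effect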
HSP90 inh – HSP90 inhibitors, primary screen, cell lysate, luminescence; inhibition, % at 5.6 µM; AID 1789, 2009; Rabbit reticulocyte lysate, luciferase refolding luminescence, 3 h; Heat shock protein HSP 90 (rabbit reticulocyte lysate; luciferase refolding); hit rate 0.91% among 290,000;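 active means inhibition above the screen-wide mean plus 3 SD, computed separately per campaign, cut at about 16% in these data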;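 further: 0% = DMSO wells and 100% = 60 µM geldanamycin wells; inhibitors lower the luminescence because luciferase stays unfolded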
PPC-1 tox – cytotoxicity in PPC-1 cells, confirmation, cytotoxicity control for TRAIL apoptosis potentiator project, cell-based, ATP content luminescence; AID 1447, 2008; PPC-1 viability, ATPlite luminescence, overnight; cytotoxicity, % at 5 µM; hit rate 50% among 1,200; shares compounds with PPC-1+TRAIL kill;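 active means reconfirmed compounds whose average cytotoxicity reaches 50% or more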;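 further: 0% = DMSO-treated cells and 100% = wells holding medium but no cells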
The depositor's hits bear a star; / = not tested or not shown.

SMILES	C8 TRAIL sens	FLuc inh counter	FLuc stim CS	PPC-1+TRAIL kill	HSP90 inh	PPC-1 tox
COc1cccc(-c2noc(-c3ccc4c(c3)OCO4)n2)c1	66*	82*	0.2	60*	-4	62*
COc1ccc(CNC(=O)Nc2nc(C(N)CCc3ccccc3)cs2)cc1 (centres undefined)	32	/	/	/	/	/
O=C(CSc1nnc(-c2ccccc2Cl)o1)Nc1ccccn1	52*	0	1	63*	-1	65*
COc1cc(SC)ccc1C(=O)Nc1ccc2c(c1)OCO2	38	72*	0.3	42	7	40
COc1cccc(Nc2ccc(C(=O)O)cc2N)c1	7	/	/	/	11	/
COc1ccc(-c2cn3c(C)c(C(=O)Nc4ccncc4)sc3n2)cc1	-6	-3	1	8	12	/
CCc1ccccc1N(CC(=O)O)S(C)(=O)=O	29	-1	1	-14	-3	-15
CC(C)C[C@H](NC(=O)c1nc[nH]c1C(=O)NCC(=O)OC(C)(C)C)C(=O)OC(C)(C)C	18	/	/	3	/	/
C/C(=N\NC(=O)c1ccc(Cl)cc1)c1cccs1	75*	90*	0.1	63*	3	64*
O=C(NCc1ccccn1)Nc1ccccc1C(F)(F)F	-6	/	/	/	-3	/
COc1ccc(C(=O)c2sc3nc(-c4ccccc4)ccc3c2N)cc1	2	-4	1	6	-6	/
COc1ccc(-c2cc(C(=O)N3CCCCC3)c3ccccc3n2)cc1	31	/	/	/	/	/
O=C(Cc1ccc(NC2=NC3CS(=O)(=O)CC3S2)cc1)N1CCN(c2ccc(F)cc2)CC1 (centres undefined)	8	/	/	/	-3	/
CCc1ccccc1N(CC(=O)Nc1cccc(N(C)S(C)(=O)=O)c1)S(C)(=O)=O	1	-4	1	9	0	18
Cc1cc(NC(=O)CSc2ccc(-c3nc4cc(C)c(C)cc4[nH]3)cn2)no1	43	61*	0.4	59*	-1	45
CCCNC(=O)C1(C)CCCN(Cc2ccc(C(=O)OCC)o2)C1 (centres undefined)	-13	/	/	/	/	/
CCOc1ccc(C(=O)Nc2cc(C)on2)cc1	64*	74*	0.3	47	6	50*
Cc1ccc(C)c(NC(=S)NC(NC(=O)N(C)C)C(Cl)(Cl)Cl)c1 (centres undefined)	-7	-6	1.1	16	4	/
COc1cccc2sc(Nc3nc(-c4ccccn4)cs3)nc12	28	6	0.9	26	-1	30
COc1ccc(S(=O)(=O)Nc2ccccc2)cc1	22	/	/	/	/	/
COc1ccc(CCNC(=O)C2CCCN(S(=O)(=O)c3cccc4nonc34)C2)cc1OC (centres undefined)	-2	-8	1.1	-16	0	-7
Cc1cc(N)c2cc(NC(=O)/C=C/c3ccccc3Cl)ccc2n1	95*	/	/	98*	4	97*
Cc1ccc(NC(=O)c2c(C)noc2C)cc1	-6	-13	1.1	-10	-3	-13
O=S(=O)(CCN1CCOCC1)c1ccc(OC(F)(F)F)cc1	12	/	/	/	4	/
COC(=O)c1ccc(CSc2nc3ccccc3[nH]2)o1	3	13	0.9	13	0	/
SMILES	C8 TRAIL sens	FLuc inh counter	FLuc stim CS	PPC-1+TRAIL kill	HSP90 inh	PPC-1 tox
O=C1Nc2ccccc2N(O)N1c1ccc(S(=O)(=O)N2CCOCC2)cc1	-8	-7	1.1	2	1	/
CCN(CC)c1ccc2cc(S(=O)(=O)c3ccc(C)cc3)c(=O)oc2c1	8	-6	1.1	15	0	/
O=c1c(Cl)c(N2CCOCC2)cnn1-c1nc2ccccc2[nH]1	37	71*	0.3	20	5	24
O=C(N=Nc1c(O)[nH]c2ccccc12)c1ccc2c(c1)OCO2	91*	93*	0.1	92*	-2	91*
CN(CCCNC(=O)Cn1cccc1C(=O)c1ccccc1)C1CCCCC1	2	-5	1	17	-3	/
O=C(CN1C(=O)NC2(CCc3ccccc32)C1=O)Nc1ccc(Cl)cc1F (centres undefined)	15	/	/	/	/	/
CSc1ccc(/C=N/NC(=O)c2ccc(C)c(C)c2)cc1	-4	8	0.9	4	4	/

Assay outcomes: PubChem, several laboratories
